Measurements taken from ChEMBL document CHEMBL1152541, “Staurosporine tethered peptide ligands that target cAMP-dependent protein kinase (PKA): optimization and selectivity profiling” (Bioorg Med Chem, 2009).
Blank lines part the entries; values can stand above or below the compound they belong to. *1 amine or outer side, *2 acyl side, *3 side chain or, on linkers, in order; H or OH if unused. Where a SMILES comes first, the peptide text is derived from it. Bridges are numbered along the chain shown (N, C = ends). [ ]: non-standard residue; d: D form. The star is where a group is joined. Staurosporine = CO[C@@H]1[C@H](N(C)*)C[C@H]2O[C@]1(C)n1c3ccccc3c3c4c(c5c6ccccc6n2c5c31)C(=O)NC4; Suc = O=C(CCC(=O)[*:2])[*:1]; Dap = NC[C@H](N)C(=O)O; βAla = NCCC(=O)O

Assays:
[1] = target: Serine/threonine-protein kinase PAK 2 (Homo sapiens) (UniProt Q13177); assay: Binding affinity to human PAK2 at 500 nM by cell-based competition binding assay relative to control in presence of DTT
Chain of Serine/threonine-protein kinase PAK 2 (Homo sapiens) (Q13177 whole entry): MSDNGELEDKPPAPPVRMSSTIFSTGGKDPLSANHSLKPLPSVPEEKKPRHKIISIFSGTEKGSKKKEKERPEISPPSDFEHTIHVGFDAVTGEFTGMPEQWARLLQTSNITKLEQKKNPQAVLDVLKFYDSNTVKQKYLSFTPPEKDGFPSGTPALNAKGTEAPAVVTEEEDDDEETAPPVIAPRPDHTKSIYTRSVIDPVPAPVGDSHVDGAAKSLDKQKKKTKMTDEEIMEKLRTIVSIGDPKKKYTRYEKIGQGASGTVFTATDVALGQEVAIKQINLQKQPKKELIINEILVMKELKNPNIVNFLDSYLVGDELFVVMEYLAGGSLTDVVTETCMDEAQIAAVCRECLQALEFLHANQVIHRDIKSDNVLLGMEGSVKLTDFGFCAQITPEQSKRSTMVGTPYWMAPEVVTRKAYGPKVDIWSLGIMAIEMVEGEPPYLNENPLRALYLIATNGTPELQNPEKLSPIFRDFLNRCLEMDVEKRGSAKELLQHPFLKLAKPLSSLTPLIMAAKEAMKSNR

[2] = target: cAMP-dependent protein kinase catalytic subunit alpha (Homo sapiens) (UniProt P17612); assay: Binding affinity to human PKACalpha at 500 nM by cell-based competition binding assay relative to control in presence of DTT
[3] = target: T1, TGF-beta receptor type-1 (Homo sapiens) (UniProt P36897); assay: Binding affinity to human TGFBR1 at 200 nM by cell-based competition binding assay relative to control in presence of DTT
T1 sequence (whole entry): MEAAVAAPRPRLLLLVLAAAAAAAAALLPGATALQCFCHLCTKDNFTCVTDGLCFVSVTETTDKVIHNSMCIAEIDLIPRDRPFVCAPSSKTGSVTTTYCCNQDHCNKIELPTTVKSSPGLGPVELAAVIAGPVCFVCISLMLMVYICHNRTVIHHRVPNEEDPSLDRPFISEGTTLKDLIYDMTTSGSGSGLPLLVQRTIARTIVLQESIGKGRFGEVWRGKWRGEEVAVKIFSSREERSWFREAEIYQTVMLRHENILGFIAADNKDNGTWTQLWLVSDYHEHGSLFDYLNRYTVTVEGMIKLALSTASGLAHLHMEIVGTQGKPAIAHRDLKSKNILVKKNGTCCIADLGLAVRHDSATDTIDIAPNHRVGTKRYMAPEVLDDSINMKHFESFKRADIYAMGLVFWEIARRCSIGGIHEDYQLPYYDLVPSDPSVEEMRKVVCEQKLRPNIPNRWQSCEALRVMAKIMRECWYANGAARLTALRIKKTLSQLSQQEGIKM

[4] = system: Mast/stem cell growth factor receptor Kit (Homo sapiens), P10721 [V559D,T670I]; assay: Binding affinity to human KIT V559D,T670I mutant at 200 nM by cell-based competition binding assay relative to control in presence of DTT
Summary of the method: (§1)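 Competition binding screen (Ambit) across a panel of 90 kinases, scoring test ligand displacement of each kinase's binding relative to control. The screen ran under reducing conditions with 7.5 mM DTT.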

[5] = system: Tyrosine-protein kinase ABL1 (Homo sapiens), P00519 [T315I]; assay: Binding affinity to human ABL1 T315I mutant at 200 nM by cell-based competition binding assay relative to control in presence of DTT
Summary of the method: (§2)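 Kinase binding profiling ran on a commercial (Ambit) competitive binding screen against a panel of 90 kinases. The screen used reducing conditions with 7.5 mM DTT. To withstand the DTT, the bivalent ligand was tested as its amide isostere, with the disulfide replaced. A staurosporine derivative carrying a 3 β-alanine linker was run as the reference compound.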

[6] = target: Ribosomal protein S6 kinase alpha-3 (Homo sapiens) (UniProt P51812); assay: Binding affinity to human RPS6KA3 kinase domain 1 at 200 nM by cell-based competition binding assay relative to control in presence of DTT
[7] = target: RAC-beta serine/threonine-protein kinase (Homo sapiens) (UniProt P31751); assay: Binding affinity to human AKT2 at 50 nM by cell-based competition binding assay relative to control in presence of DTT; summary of the method: as §2
Chain of RAC-beta serine/threonine-protein kinase (Homo sapiens) (P31751 whole entry): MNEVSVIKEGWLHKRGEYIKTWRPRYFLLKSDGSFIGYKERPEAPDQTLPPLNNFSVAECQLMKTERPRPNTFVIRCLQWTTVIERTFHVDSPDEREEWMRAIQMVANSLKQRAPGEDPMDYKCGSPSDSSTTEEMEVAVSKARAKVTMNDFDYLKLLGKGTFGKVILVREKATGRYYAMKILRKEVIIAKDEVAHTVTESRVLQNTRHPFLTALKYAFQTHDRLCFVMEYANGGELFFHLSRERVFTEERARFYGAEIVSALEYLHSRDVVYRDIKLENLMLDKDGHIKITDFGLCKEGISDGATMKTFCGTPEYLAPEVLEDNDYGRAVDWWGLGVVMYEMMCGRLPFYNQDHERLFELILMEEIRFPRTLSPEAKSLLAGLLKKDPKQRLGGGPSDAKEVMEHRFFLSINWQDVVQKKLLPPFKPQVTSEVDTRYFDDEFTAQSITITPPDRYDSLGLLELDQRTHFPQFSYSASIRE

[8] = target: T2, Activin receptor type-1B (Homo sapiens) (UniProt P36896); assay: Binding affinity to human ACVR1B at 50 nM by cell-based competition binding assay relative to control in presence of DTT; summary of the method: as §2
T2 sequence (whole entry): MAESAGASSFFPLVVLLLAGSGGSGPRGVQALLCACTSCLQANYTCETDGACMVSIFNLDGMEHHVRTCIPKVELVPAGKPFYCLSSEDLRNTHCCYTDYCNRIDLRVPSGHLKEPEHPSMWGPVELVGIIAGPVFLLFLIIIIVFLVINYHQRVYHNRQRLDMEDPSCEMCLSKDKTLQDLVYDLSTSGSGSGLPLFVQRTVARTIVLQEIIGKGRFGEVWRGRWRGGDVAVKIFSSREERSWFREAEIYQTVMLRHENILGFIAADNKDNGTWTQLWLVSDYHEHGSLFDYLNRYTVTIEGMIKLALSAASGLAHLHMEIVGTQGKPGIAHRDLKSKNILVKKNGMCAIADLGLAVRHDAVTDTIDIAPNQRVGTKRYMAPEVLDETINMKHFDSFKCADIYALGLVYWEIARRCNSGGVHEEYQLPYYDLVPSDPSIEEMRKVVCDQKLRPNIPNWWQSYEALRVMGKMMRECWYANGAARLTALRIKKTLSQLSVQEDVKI

[9] = target: T3, Aurora kinase A (Homo sapiens) (UniProt O14965); assay: Binding affinity to human aurora kinase A at 50 nM by cell-based competition binding assay relative to control in presence of DTT
T3 sequence (whole entry): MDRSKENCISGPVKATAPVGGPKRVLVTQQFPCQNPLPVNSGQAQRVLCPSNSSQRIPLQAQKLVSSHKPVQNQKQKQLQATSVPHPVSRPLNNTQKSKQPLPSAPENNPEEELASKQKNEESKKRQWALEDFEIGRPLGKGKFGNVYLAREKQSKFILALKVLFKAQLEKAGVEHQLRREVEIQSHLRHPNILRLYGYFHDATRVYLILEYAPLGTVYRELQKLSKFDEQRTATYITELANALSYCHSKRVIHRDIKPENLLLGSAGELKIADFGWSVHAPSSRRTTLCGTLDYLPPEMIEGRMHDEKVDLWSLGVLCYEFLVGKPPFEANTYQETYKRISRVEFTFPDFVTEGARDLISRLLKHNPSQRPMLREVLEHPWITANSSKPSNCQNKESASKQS

[10] = target: Non-receptor tyrosine-protein kinase TYK2 (Homo sapiens) (UniProt P29597); assay: Binding affinity to human TYK2 kinase domain 2 at 50 nM by cell-based competition binding assay relative to control in presence of DTT
Chain of Non-receptor tyrosine-protein kinase TYK2 (Homo sapiens) (P29597 whole entry, the tested form may be a part): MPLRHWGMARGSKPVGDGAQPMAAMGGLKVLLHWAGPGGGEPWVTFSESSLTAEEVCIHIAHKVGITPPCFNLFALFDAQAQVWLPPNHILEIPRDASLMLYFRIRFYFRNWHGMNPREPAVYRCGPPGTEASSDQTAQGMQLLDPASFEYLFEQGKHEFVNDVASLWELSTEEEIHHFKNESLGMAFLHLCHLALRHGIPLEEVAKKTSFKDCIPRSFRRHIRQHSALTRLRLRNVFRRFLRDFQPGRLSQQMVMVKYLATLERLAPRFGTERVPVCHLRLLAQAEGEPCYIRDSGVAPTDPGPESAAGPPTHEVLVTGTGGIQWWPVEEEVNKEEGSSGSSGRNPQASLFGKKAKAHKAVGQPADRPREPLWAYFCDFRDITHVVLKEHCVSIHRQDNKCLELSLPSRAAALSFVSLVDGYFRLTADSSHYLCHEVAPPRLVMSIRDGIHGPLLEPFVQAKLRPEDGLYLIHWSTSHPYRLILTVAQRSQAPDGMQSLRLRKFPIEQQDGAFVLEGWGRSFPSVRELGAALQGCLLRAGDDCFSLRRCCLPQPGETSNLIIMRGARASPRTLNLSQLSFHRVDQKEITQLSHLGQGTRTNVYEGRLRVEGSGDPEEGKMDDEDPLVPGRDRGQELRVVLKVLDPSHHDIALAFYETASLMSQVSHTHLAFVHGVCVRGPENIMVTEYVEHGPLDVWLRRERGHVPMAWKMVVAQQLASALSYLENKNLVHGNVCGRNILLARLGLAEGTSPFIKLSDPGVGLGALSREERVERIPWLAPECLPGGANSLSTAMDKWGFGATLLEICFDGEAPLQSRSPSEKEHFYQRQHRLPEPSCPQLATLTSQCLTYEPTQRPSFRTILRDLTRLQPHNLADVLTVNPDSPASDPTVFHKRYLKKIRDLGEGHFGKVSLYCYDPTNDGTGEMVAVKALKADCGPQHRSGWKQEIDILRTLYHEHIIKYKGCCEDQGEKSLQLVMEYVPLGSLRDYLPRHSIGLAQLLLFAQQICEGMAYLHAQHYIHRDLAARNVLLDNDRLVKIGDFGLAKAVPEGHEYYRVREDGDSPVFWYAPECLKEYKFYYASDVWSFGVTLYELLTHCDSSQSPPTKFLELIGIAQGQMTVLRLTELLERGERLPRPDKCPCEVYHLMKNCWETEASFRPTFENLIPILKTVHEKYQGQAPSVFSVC

[11] = target: Insulin receptor (Homo sapiens) (UniProt P06213); assay: Binding affinity to human INSR at 50 nM by cell-based competition binding assay relative to control in presence of DTT; summary of the method: as §1
[12] = target: Epidermal growth factor receptor (Homo sapiens) (UniProt P00533); assay: Binding affinity to human EGFR at 50 nM by cell-based competition binding assay relative to control in presence of DTT
Chain of Epidermal growth factor receptor (Homo sapiens) (P00533 whole entry): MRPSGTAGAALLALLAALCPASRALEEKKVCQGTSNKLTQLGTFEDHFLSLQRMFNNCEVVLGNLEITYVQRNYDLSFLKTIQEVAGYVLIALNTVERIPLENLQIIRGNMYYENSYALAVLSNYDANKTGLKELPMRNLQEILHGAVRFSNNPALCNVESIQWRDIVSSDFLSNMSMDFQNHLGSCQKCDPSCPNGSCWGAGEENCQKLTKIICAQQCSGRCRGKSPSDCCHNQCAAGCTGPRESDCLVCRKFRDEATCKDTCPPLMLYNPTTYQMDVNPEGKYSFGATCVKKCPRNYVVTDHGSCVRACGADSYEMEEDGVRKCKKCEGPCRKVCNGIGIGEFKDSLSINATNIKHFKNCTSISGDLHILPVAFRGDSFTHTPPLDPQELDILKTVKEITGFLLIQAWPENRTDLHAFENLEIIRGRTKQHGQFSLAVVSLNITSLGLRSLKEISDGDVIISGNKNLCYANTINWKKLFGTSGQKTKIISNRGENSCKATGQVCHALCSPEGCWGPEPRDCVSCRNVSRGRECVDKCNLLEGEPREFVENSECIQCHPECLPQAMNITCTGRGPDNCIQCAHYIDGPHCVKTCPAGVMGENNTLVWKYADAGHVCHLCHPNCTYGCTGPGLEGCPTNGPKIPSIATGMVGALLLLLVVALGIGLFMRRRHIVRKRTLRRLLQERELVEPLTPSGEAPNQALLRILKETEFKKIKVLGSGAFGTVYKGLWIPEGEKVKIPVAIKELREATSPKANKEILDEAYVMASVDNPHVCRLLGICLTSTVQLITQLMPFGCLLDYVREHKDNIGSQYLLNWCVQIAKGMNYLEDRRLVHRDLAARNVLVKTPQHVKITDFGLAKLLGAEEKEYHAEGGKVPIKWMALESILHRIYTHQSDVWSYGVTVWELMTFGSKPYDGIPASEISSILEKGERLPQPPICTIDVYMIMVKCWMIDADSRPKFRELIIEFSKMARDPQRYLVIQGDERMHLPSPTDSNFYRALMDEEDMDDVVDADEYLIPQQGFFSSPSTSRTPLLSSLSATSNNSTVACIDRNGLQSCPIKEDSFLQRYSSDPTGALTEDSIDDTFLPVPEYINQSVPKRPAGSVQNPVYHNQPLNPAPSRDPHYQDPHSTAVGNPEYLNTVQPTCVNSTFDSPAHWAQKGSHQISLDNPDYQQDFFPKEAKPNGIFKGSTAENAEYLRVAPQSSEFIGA
Summary of the method: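 Commercial (Ambit) competitive kinase-binding panel of 90 kinases measured the binding profile. Run under reducing conditions of 7.5 mM DTT. Binding is expressed relative to control.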

[13] = target: Cyclin-dependent kinase 16 (Homo sapiens) (UniProt Q00536); assay: Binding affinity to human PCTK1 at 50 nM by cell-based competition binding assay relative to control in presence of DTT
Chain of Cyclin-dependent kinase 16 (Homo sapiens) (Q00536 whole entry): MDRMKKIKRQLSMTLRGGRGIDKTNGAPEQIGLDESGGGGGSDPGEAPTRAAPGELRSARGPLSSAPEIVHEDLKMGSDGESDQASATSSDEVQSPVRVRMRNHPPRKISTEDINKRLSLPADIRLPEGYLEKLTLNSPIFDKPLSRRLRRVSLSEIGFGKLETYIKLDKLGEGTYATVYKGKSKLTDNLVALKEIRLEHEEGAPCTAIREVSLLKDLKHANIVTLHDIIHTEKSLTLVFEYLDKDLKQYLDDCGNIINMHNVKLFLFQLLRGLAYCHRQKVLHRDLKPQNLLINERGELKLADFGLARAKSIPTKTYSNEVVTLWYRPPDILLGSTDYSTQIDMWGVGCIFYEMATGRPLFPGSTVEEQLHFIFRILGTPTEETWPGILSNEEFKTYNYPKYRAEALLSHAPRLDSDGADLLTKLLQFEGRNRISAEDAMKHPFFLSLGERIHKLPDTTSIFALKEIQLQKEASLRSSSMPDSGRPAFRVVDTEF

[14] = system: Tyrosine-protein kinase ABL1 (Homo sapiens), P00519 [T315I]; assay: Binding affinity to human ABL1 T315I mutant at 50 nM by cell-based competition binding assay relative to control in presence of DTT; summary of the method: as §2
[15] = target: MAP/microtubule affinity-regulating kinase 3 (Homo sapiens) (UniProt P27448); assay: Binding affinity to human MARK3 at 50 nM by cell-based competition binding assay relative to control in presence of DTT; summary of the method: as §1
Chain of MAP/microtubule affinity-regulating kinase 3 (Homo sapiens) (P27448 whole entry, looked up): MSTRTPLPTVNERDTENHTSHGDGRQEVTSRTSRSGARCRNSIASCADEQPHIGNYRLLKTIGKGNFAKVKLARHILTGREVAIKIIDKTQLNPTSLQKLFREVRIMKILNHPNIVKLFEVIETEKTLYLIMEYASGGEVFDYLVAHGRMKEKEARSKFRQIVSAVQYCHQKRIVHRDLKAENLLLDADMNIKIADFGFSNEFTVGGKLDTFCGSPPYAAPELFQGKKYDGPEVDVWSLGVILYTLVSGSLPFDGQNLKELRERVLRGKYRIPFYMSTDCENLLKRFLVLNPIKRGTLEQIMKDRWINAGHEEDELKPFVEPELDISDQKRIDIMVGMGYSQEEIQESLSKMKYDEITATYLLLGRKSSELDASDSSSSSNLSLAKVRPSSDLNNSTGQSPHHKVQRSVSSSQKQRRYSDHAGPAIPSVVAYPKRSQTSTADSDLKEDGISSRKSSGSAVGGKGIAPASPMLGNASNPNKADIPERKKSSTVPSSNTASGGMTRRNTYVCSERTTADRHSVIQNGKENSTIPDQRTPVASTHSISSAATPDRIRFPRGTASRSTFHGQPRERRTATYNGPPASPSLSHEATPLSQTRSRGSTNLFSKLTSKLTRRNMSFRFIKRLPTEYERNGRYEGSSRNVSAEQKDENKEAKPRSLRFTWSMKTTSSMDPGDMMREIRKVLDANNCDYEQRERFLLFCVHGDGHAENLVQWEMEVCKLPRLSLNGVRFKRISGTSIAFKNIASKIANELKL

Activity [1]: 14%
Activity [2]: 52%
Compound: CO[C@@H]1[C@H](N(C)C(=O)CCC(=O)NCCC(=O)NCCC(=O)NCCC(N)=O)C[C@H]2O[C@]1(C)n1c3ccccc3c3c4c(c5c6ccccc6n2c5c31)C(=O)NC4

Activity [3]: 100%
Activity [4]: 4.1%
Activity [5]: 78%
Activity [6]: 100%
Compound: CO[C@@H]1[C@H](N(C)C(=O)CCC(=O)NCCC(=O)NCCC(=O)NCCC(=O)NCCC(=O)NCCC(=O)NCCC(=O)NCCC(=O)N[C@H]2CSSC[C@@H](C(=O)NCC(N)=O)NC(=O)CNC(=O)[C@H](Cc3ccccc3)NC(=O)[C@H](C(C)C)NC(=O)[C@H](CCCNC(=N)N)NC(=O)[C@H](Cc3ccccc3)NC(=O)[C@H](C(C)C)NC2=O)C[C@H]2O[C@]1(C)n1c3ccccc3c3c4c(c5c6ccccc6n2c5c31)C(=O)NC4 ({Staurosporine-Suc-βAla-βAla-βAla-βAla-βAla-βAla-βAla}-CVFRVFGCG-NH2; disulfide 1-8)

Activity [7]: 100%
Activity [8]: 100%
Activity [9]: 63%
Activity [10]: 100%
Activity [11]: 92%
Activity [12]: 87%
Activity [13]: 98%
Activity [14]: 100%
Activity [15]: 61%
Compound: CO[C@@H]1[C@H](N(C)C(=O)CCC(=O)NCCC(=O)NCCC(=O)NCCC(=O)NCCC(=O)NCCC(=O)NCCC(=O)NCCC(=O)N[C@H]2CNC(=O)C[C@@H](C(N)=O)NC(=O)CNC(=O)[C@H](Cc3ccccc3)NC(=O)[C@H](C(C)C)NC(=O)[C@H](CCCNC(=N)N)NC(=O)[C@H](Cc3ccccc3)NC(=O)[C@H](C(C)C)NC2=O)C[C@H]2O[C@]1(C)n1c3ccccc3c3c4c(c5c6ccccc6n2c5c31)C(=O)NC4 ({Staurosporine-Suc-βAla-βAla-βAla-βAla-βAla-βAla-βAla}-[Dap]VFRVFGD-NH2; lactam 1-8)
